Test results taken from ChEMBL document CHEMBL3108734, “Identification of a new scaffold for hsp90 C-terminal inhibition” (ACS Med Chem Lett, 2014).
pIC50: −log10 of the molar value. Active and inactive are the calls of the source. The calls are words filed in the database; no cut-off is given here.

How the values were obtained:
MCF7 = assay: Antiproliferative activity against human MCF7 cells after 72 hrs by MTS assay; type: functional, cell-based; details: MCF7, 72 h
In short: (§1)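 IC50 values for growth inhibition were derived from assays run in triplicate. Values are mean ± standard deviation of at least two separate experiments.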

[1] = Antiproliferative activity against human SKBR3 cells after 72 hrs by MTS assay; type: functional, cell-based; details: SK-BR-3, 72 h; in short: as §1
[2] = molecular target: Heat shock protein HSP 90-beta (Homo sapiens) (UniProt P08238); assay: Inhibition of HSP90 in human MCF7 cells assessed as degradation of Her-2 after 24 hrs by Western blotting analysis; type: cell-based
In short: (§2)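 MCF-7 breast cancer cells were treated with compound at the concentrations shown, then lysed. Lysates were analysed by Western blot for the Hsp90-dependent clients Her2, Raf-1 and p-Akt, with actin as the Hsp90-independent control. Geldanamycin (0.5 μM) served as positive control and DMSO as negative control.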

[3] = molecular target: Heat shock protein HSP 90-beta (Homo sapiens) (UniProt P08238); assay: Inhibition of HSP90 in human MCF7 cells assessed as degradation of Raf-1 after 24 hrs by Western blotting analysis; type: cell-based; in short: as §2
[4] = molecular target: Heat shock protein HSP 90-beta (Homo sapiens) (UniProt P08238); assay: Inhibition of HSP90 in human MCF7 cells assessed as degradation of p-Akt after 24 hrs by Western blotting analysis; type: cell-based; in short: as §2
[5] = molecular target: Heat shock protein HSP 90-beta (Homo sapiens) (UniProt P08238); assay: Inhibition of HSP90 in human MCF7 cells assessed as degradation of Her-2 at 1 to 10 uM after 24 hrs by Western blotting analysis; type: cell-based; in short: as §2
[6] = molecular target: Heat shock protein HSP 90-beta (Homo sapiens) (UniProt P08238); assay: Inhibition of HSP90 in human MCF7 cells assessed as degradation of p-Akt at 1 to 10 uM after 24 hrs by Western blotting analysis; type: cell-based; in short: as §2
[7] = molecular target: Heat shock protein HSP 90-beta (Homo sapiens) (UniProt P08238); assay: Inhibition of HSP90 in human MCF7 cells assessed as degradation of Raf-1 at 1 to 10 uM after 24 hrs by Western blotting analysis; type: cell-based; in short: as §2

Sequence of Heat shock protein HSP 90-beta (Homo sapiens) (P08238 whole entry): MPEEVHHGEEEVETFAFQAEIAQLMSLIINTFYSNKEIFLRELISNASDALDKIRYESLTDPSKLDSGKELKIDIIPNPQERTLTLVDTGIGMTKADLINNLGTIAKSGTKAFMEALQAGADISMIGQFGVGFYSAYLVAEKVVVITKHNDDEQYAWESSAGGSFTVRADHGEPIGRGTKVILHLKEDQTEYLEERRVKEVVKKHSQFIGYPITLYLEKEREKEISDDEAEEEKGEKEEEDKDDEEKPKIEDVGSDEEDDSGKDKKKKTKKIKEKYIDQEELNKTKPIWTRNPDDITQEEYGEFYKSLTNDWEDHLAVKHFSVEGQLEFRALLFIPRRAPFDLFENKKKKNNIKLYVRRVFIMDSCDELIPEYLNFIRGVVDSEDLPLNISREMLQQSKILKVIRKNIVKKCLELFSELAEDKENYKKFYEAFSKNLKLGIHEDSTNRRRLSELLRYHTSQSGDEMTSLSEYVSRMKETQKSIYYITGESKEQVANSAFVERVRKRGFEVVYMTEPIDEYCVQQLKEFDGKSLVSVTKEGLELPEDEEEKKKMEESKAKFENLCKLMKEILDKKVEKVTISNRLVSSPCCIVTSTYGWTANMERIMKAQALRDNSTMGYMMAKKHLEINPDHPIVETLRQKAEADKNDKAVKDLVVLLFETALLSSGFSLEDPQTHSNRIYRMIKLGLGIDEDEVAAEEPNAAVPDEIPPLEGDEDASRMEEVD

| pIC50 (MCF7) | SMILES | pIC50 [1] | also measured |
| --- | --- | --- | --- |
| 5.46 | CN1CCC(Oc2ccc(-c3cccc(NC(=O)c4ccc(C(C)(C)C)cc4)c3)cc2)CC1 | 5.82 |  |
| 5.26 | COc1ccc(C(=O)Nc2cccc(-c3ccc(OC4CCN(C)CC4)cc3)c2)cc1 | 5.00 |  |
| 5.68 | CN1CCC(Oc2ccc(-c3cccc(NC(=O)c4cccc(Cl)c4)c3)cc2)CC1 | 5.37 |  |
| 5.96 | CN1CCC(Oc2ccc(-c3cccc(NC(=O)c4cccc5ccccc45)c3)cc2)CC1 | 5.79 |  |
| 5.84 | CC(=O)Oc1ccc(C(=O)Nc2cccc(-c3ccc(OC4CCN(C)CC4)cc3)c2)cc1CC=C(C)C | 5.44 |  |
| 5.41 | Cc1ccc(C(=O)Nc2cccc(-c3ccc(OC4CCN(C)CC4)cc3)c2)cc1 | 5.28 |  |
|  | CO[C@@H]1[C@@H](OC(N)=O)[C@@H](O)[C@H](Oc2ccc3c(O)c(NC(=O)c4ccc(O)c(CC=C(C)C)c4)c(=O)oc3c2C)OC1(C)C [NOVOBIOCIN] | 3.15 |  |
| 5.78 | CN1CCC(Oc2ccc(-c3cccc(NC(=O)c4ccc5ccccc5c4)c3)cc2)CC1 | 5.68 |  |
| 5.66 | CN1CCC(Oc2ccc(-c3cccc(NC(=O)c4ccc(Cl)c(Cl)c4)c3)cc2)CC1 | 5.65 |  |
| 5.35 | COc1cccc(C(=O)Nc2cccc(-c3ccc(OC4CCN(C)CC4)cc3)c2)c1 | 5.08 |  |
| 5.43 | CN1CCC(Oc2ccc(-c3cccc(NC(=O)c4cc(Cl)cc(Cl)c4)c3)cc2)CC1 | 5.37 |  |
| 4.92 | CN1CCC(Oc2ccc(-c3cccc(NC(=O)c4ccccc4)c3)cc2)CC1 | 4.72 |  |
| 5.57 | COc1cccc(-c2cc(C(=O)Nc3cccc(-c4ccc(OC5CCN(C)CC5)cc4)c3)ccc2OC)c1 | 5.46 |  |
| 5.11 | Cc1cccc(C(=O)Nc2cccc(-c3ccc(OC4CCN(C)CC4)cc3)c2)c1 | 4.94 |  |
| 5.41 | CN1CCC(Oc2ccc(-c3cccc(NC(=O)c4ccc(Cl)cc4Cl)c3)cc2)CC1 | 5.23 |  |
| 6.06 | CN1CCC(Oc2ccc(-c3cccc(NC(=O)c4ccc(Br)cc4)c3)cc2)CC1 | 5.71 | inhibition [2]: Dose-dependent effect; inhibition [3]: Dose-dependent effect; inhibition [4]: Dose-dependent effect |
| 5.65 | CN1CCC(Oc2ccc(-c3cccc(NC(=O)c4ccc(Cl)cc4)c3)cc2)CC1 | 5.44 |  |
| 5.66 | CC(C)=CCc1cc(C(=O)Nc2cccc(-c3ccc(OC4CCN(C)CC4)cc3)c2)ccc1O | 5.53 | inhibition [5]: Active; inhibition [6]: Active; inhibition [7]: Active |
| 5.29 | CN1CCC(Oc2ccc(-c3cccc(NC(=O)c4ccccc4Cl)c3)cc2)CC1 | 5.10 |  |
